From PubChem
Rin1 Abl inh = blocks binding of human Rin1 to Abl. P00519+Q13671. TR-FRET Rin1/Abl binding, biochemical. inhibition, % at 7.35 µM. actives 0.4% (n = 360,000). AID 588664; in the data active means inhibition above about 5%, passing the limit was not always enough
ABHD5 PLIN5 PPI = ABHD5-PLIN5 protein interaction inhibition | actives 0.78% (n = 360,000) | Q00G26+Q8WTS1 | Split G. princeps luciferase complementation, luminescence, 4 h | inhibition, % at 4 µM;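 active means inhibition above the mean inhibition across every tested compound plus 3 SD, cut at about 22% in these data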;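 further: 0% = DMSO only wells and the 100% control is not disclosed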
XiGFP reactiv = reactivates the inactive X chromosome in mouse fibroblasts | XiGFP mouse fibroblasts, % GFP-positive cells imaging, 3 d; cells co-treated with 5-aza-dC sensitizer; scaled so ellipticine positive control = 100% | actives 0.055% (n = 360,000) | activation, % at 7.58 µM;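 active means mean normalized replicate activation at least 10% and every replicate at or above 10%; inconclusive means only one of the two criteria met; inactive means mean below 10% and not all replicates reach 10%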;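 further: 0% = median of on-plate neutral control wells and 100% = ellipticine 6 µM median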
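Assay system: SV40-immortalized XiGFP fibroblast cells, line 68-5-11; buffer or medium: DMEM plus 5-aza-dC sensitizer; compound: one concentration, pinned; timing: compounds 3 days, fix/stain 15 min at room temperature; benchmarks: positive control ellipticine, 6 µM final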
Rpn11 inh = Rpn11 (human) deubiquitinase inhibition | O00487 | human 26S proteasome, Ub4-pepOG fluorescence polarization; 20S core pre-blocked with epoxomicin | inhibition, % at 20 µM | actives 0.59% (n = 360,000) | AID 588493;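 active means inhibition at 20 µM, scaled to each plate's controls, above about 33%, limit read from the data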
Target sequence (O00487 whole entry, looked up): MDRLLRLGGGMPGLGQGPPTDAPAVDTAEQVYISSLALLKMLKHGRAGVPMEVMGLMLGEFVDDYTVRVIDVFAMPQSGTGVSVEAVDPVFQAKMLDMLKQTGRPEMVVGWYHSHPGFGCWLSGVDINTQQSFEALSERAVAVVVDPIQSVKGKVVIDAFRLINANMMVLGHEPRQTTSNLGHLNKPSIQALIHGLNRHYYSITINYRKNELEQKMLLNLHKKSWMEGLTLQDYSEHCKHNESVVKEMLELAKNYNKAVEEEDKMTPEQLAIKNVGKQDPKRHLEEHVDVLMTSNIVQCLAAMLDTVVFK
NadD inh = blocks S. aureus nicotinate mononucleotide adenylyltransferase; purified NadD enzyme, colorimetric absorbance read-out; inhibition, % at 20 µM; actives 0.78% (n = 360,000); in the data active means inhibition above about 26%
Rpn11 confirm = confirmation of human proteasome Rpn11 inhibitors; shares compounds with Rpn11 inh; purified human 26S proteasome, Ub4-pepOG fluorescence polarization; proteasome pretreated with epoxomicin; inhibition, % at 20 µM; actives 29% (n = 1,900)
MMP-2 counter = blocks human MMP-2, flagging nonselective RPN11 hits | inhibition, % at 20 µM | actives 4% (n = 1,900) | recombinant MMP-2, FRET peptide cleavage fluorescence | shares compounds with Rpn11 inh | AID 602330;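 further: human MMP-2 activated beforehand with APMA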
Thrombin FP = thrombin (bovine) inhibition counter-screen | bovine thrombin cleavage of Ub4-pepOG, fluorescence polarization | inhibition, % at 20 µM | AID 602333 | actives 13% (n = 1,900) | shares compounds with Rpn11 inh;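 active means mean inhibition at least 40% at 20 µM, or signal 3 deviations below plate average, so some actives read negative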;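 further: plate controls were thrombin with DMSO for no effect and buffer wells lacking thrombin for full effect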
Numbers without * were called inactive; ? = inconclusive; / = no result shown; + = active, no number. In the library only some 1.9% were active in any assay of this set; here they are far more common. Unless noted, no stated cut-off is given here; in the data, active means inhibition above about 40%; inactive means the rest.

SMILES	Rin1 Abl inh	ABHD5 PLIN5 PPI	XiGFP reactiv	Rpn11 inh	NadD inh	Rpn11 confirm	MMP-2 counter	Thrombin FP
OC[C@H]1[C@H](c2ccc(Br)cc2)[C@H]2CN(Cc3cncnc3)CCCCN21	/	/	0	/	/	/	/	/
COc1ccc(O)c(C(=O)c2cnn(C(=O)c3ccc(C)cc3)c2)c1	2	0	0	96*	10	-3	-34	-11
O=C(O)c1cc(-c2ccco2)nn1-c1cccc(Cl)c1	-2	6	0	42*	6	19	15	6
CCCCc1ccc(NC(=O)CC(C)=O)cc1	0	1	/	59*	-4	-14	24	-20
COc1ccc(S(=O)(=O)Nc2ccc3c(c2)C(=O)N([C@H](C)CO)C[C@@H](C)[C@H](CN(C)S(=O)(=O)c2c(C)noc2C)OCCCC[C@@H](C)O3)cc1	/	/	0	/	/	/	/	/
Cc1ccc(S(=O)(=O)c2c(N)n(NC(=O)c3ccco3)c3nc4ccccc4nc23)cc1	-8	2	/	39*	14	5	-45	-3
Cc1noc(C)c1S(=O)(=O)Nc1ccc2c(c1)CC(=O)N([C@H](C)CO)C[C@@H](C)[C@@H](CN(C)S(C)(=O)=O)O2	/	/	0	/	/	/	/	/
C/C(=N\NC(=O)c1nnn(-c2nonc2N)c1C)c1ccc(-c2ccccc2)cc1	5	6	0	-1	12	/	/	/
CCN1C(=O)/C(=C/C=C2/Sc3ccccc3N2CCO)SC1=S	-3	3	0	52*	15	26	18	12
CC1=NN(c2ccccc2)C(=O)/C1=C/c1cccs1	-1	-12	0	-7	-4	/	/	/
COc1ccc([C@H]2CC=CC[C@H](C)Oc3ccccc3C(=O)N(C)[C@H](C)C(=O)N2)c(OC)c1 (mixture of isomers)	/	/	0	/	/	/	/	/
O=C(NCCN1CCCCCC1)c1ccc(CS(=O)(=O)c2ccc(Br)cc2)o1	-5	2	/	53*	29	32	14	13
COc1ccccc1S(=O)(=O)N[C@@H]1CC[C@@H](CC(=O)NCc2cc(F)cc(F)c2)O[C@@H]1CO	/	/	-1	/	/	/	/	/
Cc1ccc([C@@H]2CC(=O)[C@@H]3CN(S(=O)(=O)c4ccc(C)cc4)[C@H](c4ccccc4F)C[C@@H]3N2S(=O)(=O)c2ccc(C)cc2)cc1	0	8	0	50*	7	5	8	0
COc1ccc(/C=C2\SC(=S)N(CCCC(=O)Nc3ccc(C(=O)O)cc3)C2=O)cc1OC	-1	6	0	56*	2	67*	-24	52*
O=C(N/N=C/c1ccncc1)c1cccc(NC(=O)c2ccc(Cl)cc2)c1	5	-4	0	73*	4	47*	-1	0
COc1cc2cc3c(N)c(C(=O)Nc4sc(C)c(C)c4C#N)sc3nc2cc1OC	2	-6	/	84*	8	48*	6	31
CN(CCc1ccccc1)C(c1ccnc2ccccc12)c1nnnn1-c1ccc2c(c1)OCCO2 (stereo not drawn)	/	3	0	/	2	/	/	/
COc1ccc(/C=C2/SC(=S)N(CCCC(=O)Nc3ccc(O)cc3)C2=O)cc1OC	-3	6	0	45*	10	61*	-10	42*
COc1ccccc1NC(=O)C1=C(C)Nc2ncnn2C1c1cccs1 (stereo not drawn)	4	0	/	78*	1	-11	-6	-12
COc1ccc(-c2ccc3c(c2)O/C(=C\c2ccsc2)C3=O)cn1	-2	1	0	39*	13	-1	-11	-16
Cc1nnc(SCc2nc3scc(-c4ccccc4)c3c(=O)[nH]2)s1	2	4	0	43*	-3	42*	-2	32
Cc1ccc(-c2nc(NC(=O)CSc3nnc4scc(-c5ccccc5)n34)ns2)cc1	-1	-9	0	60*	13	7	-30	-2
O=C(C[C@@H]1CC[C@@H](NS(=O)(=O)c2ccccc2)[C@@H](CO)O1)N1CCN(c2ccccc2)CC1	/	/	1	/	/	/	/	/
CCCCCC(=O)N1CC2(CC(c3cccc(NC(=O)COc4ccc(Cl)cc4)c3)=NO2)C[C@@H]1C(N)=O (stereo partly drawn)	-2	-2	0	0	7	/	/	/
SMILES	Rin1 Abl inh	ABHD5 PLIN5 PPI	XiGFP reactiv	Rpn11 inh	NadD inh	Rpn11 confirm	MMP-2 counter	Thrombin FP
C[C@H]1CCCCO[C@H](CN(C)Cc2ccc3c(c2)OCO3)[C@@H](C)CN([C@@H](C)CO)C(=O)c2cc(NC(=O)c3ccncc3)ccc2O1	/	/	0	/	/	/	/	/
CCc1nc2oc3cc(OC)ccc3c(=O)c2c(=O)n1Cc1ccco1	0	3	/	+	4	-8	6	19
Cc1ccc2nc(NCCCO)[nH]c2c1	1	2	/	41*	0	-11	-35	-19
ClCC1NCC(c2ccccc2Cl)c2c1[nH]c1ccccc21 (stereo not drawn)	3	4	4	72*	9	33	38	18
Cc1ccc(N=C2NC(=O)/C(=C/c3cccs3)S2)cc1C	0	0	0	99*	18	64*	3	0
CN1CCc2nc(NC(=O)c3cccc(S(=O)(=O)N4CCc5ccccc54)c3)sc2C1	0	-1	/	75*	7	4	11	-3
COc1cccc(C2CC(c3ccc(Cl)cc3Cl)Nc3nc(N)nn32)c1 (stereo not drawn)	1	21	/	7	12	/	/	/
CC(=O)c1sc(NC(=O)CCCOc2ccc(Cl)cc2)nc1C	-9	-5	0	77*	-7	12	14	-9
C[C@@H]1CCCCO[C@@H](CN(C)S(=O)(=O)c2ccccc2)[C@H](C)CN([C@@H](C)CO)C(=O)c2cc(NC(=O)c3ccncc3)ccc2O1	/	/	0	/	/	/	/	/
Nc1ccc2nc(-c3cc(Cl)c(N)c(Cl)c3)[nH]c2c1	-3	6	/	3	15	/	/	/
O=C(C[C@H]1C[C@@H]2c3cc(NC(=O)NC4CCCCC4)ccc3O[C@@H]2[C@@H](CO)O1)NC1CCCC1	/	/	0	/	/	/	/	/
CN(CCO)c1ccc(C=NNc2ccc([N+](=O)[O-])cc2S(=O)(=O)Nc2ccccc2C(=O)O)cc1	-2	4	0	90*	17	73*	-15	40
COc1ccc(/C=N/N2C(=O)CSC2=S)cc1	0	-3	/	10	-6	/	/	/
Cc1nc(CN2CCC(c3ccccc3)CC2)cc(=O)[nH]1	2	-4	0	-5	0	/	/	/
COc1cccc(Cn2c(N)c(C#N)c3nc4ccccc4nc32)c1OC	1	-8	/	38*	11	34	-40	9
